ChEMBL document CHEMBL4699633, “Total Syntheses of Prenylated Isoflavones from Erythrina sacleuxii and Their Antibacterial Activity: 5-Deoxy-3'-prenylbiochanin A and Erysubin F” (J Nat Prod, 2020)
In brackets after ≈: the same amount, converted by molar mass.

Columns and labels:
[1] = tested on: Escherichia coli; assay: Antibacterial activity against Escherichia coli ATCC 25922 assessed as reduction in microbial growth after 18 hrs by agar dilution method; assay type: functional
In short: (§1)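 Agar dilution on Mueller Hinton agar; compounds dissolved in DMSO, 2-fold serial dilutions in solvent added to agar (DMSO 1% v/v final). Inocula from overnight cultures, adjusted photometrically. Plates incubated aerobically at 37 °C for 18 h. Vancomycin or ampicillin as positive controls, DMSO-only plates as negative controls.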

[2] = tested on: Salmonella enterica subsp. enterica; assay: Antibacterial activity against Salmonella enterica subsp.enterica NCTC 13349 assessed as reduction in microbial growth after 18 hrs by agar dilution method; assay type: functional; in short: as §1
[3] = tested on: Candida albicans; assay: Antifungal activity against Candida albicans ATCC 90028 assessed as reduction in microbial growth after 48 hrs by agar dilution method; assay type: functional
In short: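 Agar dilution in yeast extract peptone dextrose (YPD) agar; compounds in DMSO, 2-fold serial dilutions added to medium (DMSO 1% v/v final). Inoculum from overnight culture, adjusted photometrically. Plates incubated at 30 °C for 48 h. Amphotericin B as positive control, DMSO-only plates as negative control.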

[4] = tested on: Staphylococcus aureus; assay: Antibacterial activity against methicillin-resistant Staphylococcus aureus assessed as reduction in microbial growth after 24 hrs by two-fold serial dilution method; assay type: functional
[5] = tested on: Staphylococcus aureus; assay: Antibacterial activity against methicilin-resistant Staphylococcus aureus ATCC 43300 assessed as reduction in microbial growth after 18 hrs by agar dilution method; assay type: functional
In short: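 MRSA ATCC 43300 tested by standardized agar dilution. Compounds dissolved in DMSO and 2-fold serially diluted in solvent, then added to Mueller Hinton agar at 1% v/v DMSO final. Inoculum from overnight culture, photometrically adjusted. Plates incubated aerobically at 37 °C for 18 h. Vancomycin served as positive control. DMSO-only (1% v/v) plates served as negative control. Read-out was MIC.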

[6] = tested on: Mycobacterium tuberculosis; assay: Antimycobacterial activity against Mycobacterium tuberculosis; assay type: functional
[7] = tested on: Listeria monocytogenes; assay: Antibacterial activity against Listeria monocytogenes assessed as reduction in microbial growth measured every 5 mins for 24 hrs; assay type: functional
[8] = tested on: Plasmodium falciparum; assay: Antiplasmodial activity against chloroquine-resistant Plasmodium falciparum W2 by [3H]-hypoxanthine incorporation assay; assay type: functional, organism-based
[9] = tested on: Plasmodium falciparum; assay: Antiplasmodial activity against chloroquine-sensitive Plasmodium falciparum D6 by [3H]-hypoxanthine incorporation assay; assay type: functional, organism-based

## CC1(C)S[C@@H]2[C@H](NC(=O)[C@H](N)c3ccccc3)C(=O)N2[C@H]1C(=O)O [AMPICILLIN]
[1]
  MIC: 11.4 µM
[2]
  MIC: 11.4 µM

## CC(C)=CCc1cc(-c2coc3c(CC=C(C)C)c(O)ccc3c2=O)ccc1O [ERYSUBIN F]
[1]
  MIC: > 82 µM
[3]
  MIC: > 82 µM
[2]
  MIC: > 82 µM
[4]
  MIC: 256 µM
[5]
  MIC: 15.4 µM
[6]
  MIC: 32 µM (≈ 12.5 µg/mL)

## CC(C)=CCc1cc(-c2coc3cc(O)cc(O)c3c2=O)ccc1O [CORYLIN]
[7]
  MIC: 59.1 µM

## CC(C)=CCc1cc(-c2cc(=O)c3ccc(O)c(CC=C(C)C)c3o2)ccc1O
[1]
  MIC: > 82 µM
[3]
  MIC: > 82 µM
[2]
  MIC: > 82 µM
[5]
  MIC: 20.5 µM

## CN[C@H](CC(C)C)C(=O)N[C@H]1C(=O)N[C@@H](CC(N)=O)C(=O)N[C@H]2C(=O)N[C@H]3C(=O)N[C@H](C(=O)N[C@H](C(=O)O)c4cc(O)cc(O)c4-c4cc3ccc4O)[C@H](O)c3ccc(c(Cl)c3)Oc3cc2cc(c3O[C@@H]2O[C@H](CO)[C@@H](O)[C@H](O)[C@H]2O[C@H]2C[C@](C)(N)[C@H](O)[C@H](C)O2)Oc2ccc(cc2Cl)[C@H]1O [VANCOMYCIN]
[5]
  MIC: 0.5 µM

## C[C@@H]1[C@H](O)[C@@H](C)/C=C/C=C/C=C/C=C/C=C/C=C/C=C/[C@H](O[C@@H]2O[C@H](C)[C@@H](O)[C@H](N)[C@@H]2O)C[C@@H]2O[C@](O)(C[C@@H](O)C[C@@H](O)[C@H](O)CC[C@@H](O)C[C@@H](O)CC(=O)O[C@H]1C)C[C@H](O)[C@H]2C(=O)O [AMPHOTERICIN B]
[3]
  MIC: 0.5 µM

## CC(C)=CCc1c(O)cc(O)c2c(=O)c(-c3ccc(O)cc3)coc12
[7]
  MIC: > 148 µM

## COc1ccc(-c2coc3cc(O)ccc3c2=O)cc1CC=C(C)C
[1]
  MIC: > 95.1 µM
[8]
  IC50: 20 µM
[3]
  MIC: > 95.1 µM
[2]
  MIC: > 190 µM
[9]
  IC50: 20 µM
[5]
  MIC: > 155 µM

## CC(C)=CCc1c(O)cc2occ(-c3ccc(O)cc3)c(=O)c2c1O [WIGHTEONE]
[7]
  MIC: 29.6 µM
